Variants at the floor of the assay were thinned out.
B1: tRNA (parent)
chain: GUUCCGUUGGCGUAAUGGUAACGCGUCUCCCUCCUAAGGAGAAGACUGCGGGUUCGAGUCCCGUACGGAACG

Variants of: B1
Assay: yeast fitness relative to wild type (ratio to wild type); higher = fitter; tRNA-Arg(CCU), competitive growth, 37 C, YPD
How it was run: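 Genotype frequency changes were the basis for Darwinian fitness relative to wild type. The frequencies came from 100-nucleotide paired-end sequencing of gene amplicons from the start population and each end population of pooled yeast strains with tRNA-Arg(CCU) gene variants at the native locus. Competition ran in YPD at 37°C for 24 hours in six replicates, genotypes needed ≥ 100 starting reads, and estimates < 0.5 were set to 0.5.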

Variant	yeast fitness
GUUCCGUUGCGGUAAUGGUAAAGCGUCUCGCUCCUAAGGAGAAGACUGCGGGAUCGAGUCCCGUACGGAACG [G10C C11G C22A C30G U53A]	0.653
GUUCCGUUGCCGUAAUGGUAACGCGUCUACCUCCUAAGGAGAAGAUUGCGGGUUCGAGUGCCGUACGGAACG [G10C C29A C46U C60G]	≤ 0.5
GUUCCGUUGCCGUAAUGGUAAAGCGUCUGCCUCCUAAGGAGAAGACUGGGGGUUCGAGUCCCGUACGGAACG [G10C C22A C29G C49G]	≤ 0.5
GUUCCGUUGCCGUAAUGGUAACGGGUCUCCCUCCUAAGGAGAAGACUGGGGGUUAGAGUCCCGUACGGAACG [G10C C24G C49G C55A]	0.683
GUUCCGUUGCCGUAAUGGUAACGCGUCUACCUCCUAAGGUGAAGACUGCGGGUUCGAGUCCGGUACGGAACG [G10C C29A A40U C62G]	≤ 0.5
GUUCCGUUGCCGUAAUGGUAAUGAGUCCCCCUCCUAAGGAGAAGGCUGCGGGUUCGAGUCCCGUACGGAACG [G10C C22U C24A U28C A45G]	≤ 0.5
GUUCCGUUGCGGUAAUGGUAACGCGUCUCCCUCCUAAGGAGAAGACUGCGGGUUGGAGUCCUGUACGGAACG [G10C C11G C55G C62U]	0.62
GUUCCGUUGCCGUAAUGGUAACGCGUCUUCCUCCUAAGGAGAAGACUGCGGGUUCGAGUCCCGUACGGCACG [G10C C29U A69C]	≤ 0.5
GUUCCGUUGCCGUAAUGGUAAAGCGUCUCCCUACUAAGGAGAAGACUGCGGGUUCGAGUCCCGUACGGAACG [G10C C22A C33A]	0.538
GUUCCGUUGCCGUAAUGGUAAUGCGUCUCCCUCCUAAGGAGUAGACUGCGGGUUCGAGUGCCGUACGGAACG [G10C C22U A42U C60G]	≤ 0.5
GUUCCGUUGCCGUAAUGGUAACGCGUCUACUUCCUAAGGAGAAGACUGCGGGUUCGAGUCCCGUACGCAACG [G10C C29A C31U G68C]	≤ 0.5
GUUCCGUUGCUGUAAUGGUAAGGCGUGUCCCUGCUAAGGAGCAGACUGCGGGUUCGAGUCCCGUACGGAACG [G10C C11U C22G C27G C33G A42C]	≤ 0.5
GUUCCGUUGCUGUAAUGGUAACGCGUCUCCCUCCUAAGGAGAAGACUGAGGGUUCGAGUCCCGUACGGAACG [G10C C11U C49A]	0.562
GUUCCGUUGCCGUAAUGGUAACGCGUUUCCCUCCUAAGGAGAAGACUGCGGGUUCGAGUCCCGUCCGGAACG [G10C C27U A65C]	0.552
GUUCCGUUGCCGUAAUGGUAACGCGUCUUCUUCCUAAGGAGAAGCCUGCGGGUUCGAGUCCCGUACGGAACG [G10C C29U C31U A45C]	0.623
GUUCCGUUGCCGUAAUGGUAACGGGUUUCCCUUCUAAGGAGAAGACUGCCGGUUCGAGUCCCGUACGAAACG [G10C C24G C27U C33U G50C G68A]	≤ 0.5
GUUCCGUUGCCGUAAUGGUAAUGCGUCUCCCUCCUAAGGAGAAGACUGCGGAUUCGAGUCCCGUACGGAACG [G10C C22U G52A]	≤ 0.5
GUUCCGUUGCCGUAAUGGUAACGCGUGUCCCUCCUAAGGAGAAGACUGCGGGUCCGAGUCGCGUACGGAACG [G10C C27G U54C C61G]	≤ 0.5
GUUCCGUUGCCGUAAUGGUAACGCGUCUACCUCCUAAGGUGAAGACUGCGGGUUGGAGUCCCGUACGGAACG [G10C C29A A40U C55G]	≤ 0.5

Variant	yeast fitness
GUUCCGUUGCGGUAAUGGUAUCGCGUCUCCCUCCUAAGGAGAAGCCUGCGGCUUCGGGUCCCGUACGGAACG [G10C C11G A21U A45C G52C A57G]	≤ 0.5
GUUCCGUUGCCGUAAUGGUAACGGGUCUCCCUCCUAAGGAGAAGACUGUGGGUUCGAGUCCCGUACGGAACG [G10C C24G C49U]	≤ 0.5
GUUCCGUUGCCGUAAUGGUAACGGGUCUCCCUCCUAAGGAGAAGACUGGGGGUUCGAGUCCCGUACGGAACG [G10C C24G C49G]	≤ 0.5
GUUCCGUUGCCGUAAUGGUAAAGGGUCUCCCUCCUAAGGAGAAGACUGCGGGAUCCAGUCCUGUACGGAACG [G10C C22A C24G U53A G56C C62U]	≤ 0.5
GUUCCGUUGCCGUAAUGGUAACGCGUAUCCCUCCUAAGGAGAAGACUGCGGGUUCGAGUCCCGUACGGAACG [G10C C27A]	0.593
GUUCCGUUGCCGUAAUGGUAACGCGUCUGCCUCCUAAGAAGAAGACUGCGGGUUCGAGUCCCGAACGGAACG [G10C C29G G39A U64A]	≤ 0.5
GUUCCGUUGCCGUAAUGGUAAUGCGUCUCCCUCCUAAGGAGAAGACUGUGGGUUCGAGUCCCGUACGGAGCG [G10C C22U C49U A70G]	≤ 0.5
GUUCCGUUGCUGUAAUGGUAACGCGUCUCGCUCCUAAGGAGAAGACUACGGGUACGAGUCCCGUACGGAACG [G10C C11U C30G G48A U54A]	0.693
GUUCCGUUGCCGUAAUGGUAAGGCGUCUACCUCCUAAGGAAAAGAUUGCGGGUUCGAGUCCCGUCCGGAACG [G10C C22G C29A G41A C46U A65C]	≤ 0.5
GUUCCGUUGCCGUAAUGGUAACGUGUCUCCCUCCUAAGGAGAAGACUGCGGGUUCGAGUCGCGUAUGGUACG [G10C C24U C61G C66U A69U]	≤ 0.5
GUUCCGUUGCCGUAAUGGUAACGCGUCUGCCUCCUAAGGAGUAGACUGCGGGUUCGAAUCCCAUACAGAACG [G10C C29G A42U G58A G63A G67A]	≤ 0.5
GUUCCGUUGCCGUAAUGGUAACGCGUGUCCCUCCUAAGGAGCAGACUGCGGGUUCGAGUCCCGUACGGAACG [G10C C27G A42C]	≤ 0.5
GUUCCGUUGCGGAAAUGGUAACGCGUCUCCCUCCUGAGGAGAAGACUGCGGGUUUGAGUCCCGUACGGAACG [G10C C11G U13A A36G C55U]	≤ 0.5
GUUCCGUUGCGGUAAUGGUAACGGGUCUCCCUCCUAAGGAGAAGACUGCGGGUUCGAGUCCCGUACGGAACG [G10C C11G C24G]	0.577
GUUCCGUUGCCGUAAUGGUAACGCGUCUUCCUCCUAAGGAGAAGACUGCGGGUUCGAGUCCCGUACGGAACG [G10C C29U]	0.589
GUUCCGUUGCUGUAAUGGUAACGCGUGUCCCUCCUAAGGAGGAGACUGCGGGUUUGAGUCCCGUACGGAACG [G10C C11U C27G A42G C55U]	0.785
GUUCCGUUGCCGUAAUGGUAACGUGUCUACCUCCUAAGGAGGAGUGAGCAGGUUCGAGUCCCGGACGGAACG [G10C C24U C29A A42G A45U C46G U47A G50A U64G]	≤ 0.5
GUUCCGUUGCCGUAAUGGUAAUGCGUCUCCCUCCUAAGGAGAAGACUGCGGGUUCGAGUCCCGUCCGGAACG [G10C C22U A65C]	≤ 0.5
GUUCCGUUGCCGUAAUGGUAAUGCGUCUCCCUCCUAAGGAGAAGACUGCGGGUUCGAGUUACCUUCGGAACG [G10C C22U C60U C61A G63C A65U]	≤ 0.5
